Measurements collected from several papers.
Effect on: cell growth or viability

| Structure (SMILES) | cell line | technique | tested at | time | endpoint | value |
| --- | --- | --- | --- | --- | --- | --- |
| O=C1Nc2ccccc2CCCc2ccccc21 | L6 |  |  |  | IC50 | 190000 nM |
| Nc1nc(Cl)nc2c1ncn2[C@H]1C[C@H](O)[C@@H](CO)O1 | GISTT1 | resazurin |  | 72 h | IC50 | > 1000 nM |
| O=c1ncccn1[C@@H]1O[C@H](CO)[C@@H](O)[C@H]1O | MEC1 |  |  | 48 h | IC20 | 75000 nM |
| COc1cc2c(cc1O)CCN(Cc1cc(Cl)c(OC)c(OC)c1)C2 | CNSSF-539 | SRB |  |  | GI50 | 365 nM |
| CC(C)C[C@H](NC(=O)[C@H](Cc1ccccc1)NC(=O)c1cnccn1)B(O)O | GISTT1 |  |  | 72 h | IC50 | 6 nM |
| CN1C(=O)c2ccccc2CCC(=O)c2ccccc21 | L6 |  |  |  | IC50 | > 380000 nM |
| CC[C@@]1(O)C(=O)OCc2c1cc1n(c2=O)Cc2cc3c(CN(C)C)c(O)ccc3nc2-1 | GISTT1 | resazurin |  | 72 h | IC50 | 80 nM |
| COc1cc(CN2CCc3cc(O)ccc3C2)cc(OC)c1OC | CNSSF-539 | SRB |  |  | GI50 | 36 nM |
| O=C1Nc2cc(F)cc(F)c2C(=O)CCc2ccccc21 | L6 |  |  |  | IC50 | 86000 nM |
| CCc1cc(CN2CCc3cc(OS(N)(=O)=O)c(OC)cc3C2)cc(CC)c1CC | CNSSF-539 | SRB |  |  | GI50 | 916 nM |
| N#Cc1ccc2c(c1)CCC(=O)c1ccccc1NC2=O | L6 |  |  |  | IC50 | 150000 nM |
| CC(=O)Nc1cccc(-n2c(=O)n(C3CC3)c(=O)c3c(Nc4ccc(I)cc4F)n(C)c(=O)c(C)c32)c1 | SW1417 | resazurin | 780 pM | 72 h | viability | 99.6% |
